Reference: ChEMBL document CHEMBL5376013, “Design, synthesis and biological evaluation of novel morpholinopyrimidine-5-carbonitrile derivatives as dual PI3K/mTOR inhibitors” (RSC Med Chem, 2024)

Columns and labels:
Type in all cases: functional
Conditions in all cases: read-out: GI
HL-60 = test: Antitumor activity against human HL-60 cells assessed as growth inhibition at 10 uM relative to control
In short: (§1)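 After drug addition, plates were incubated 48 h at 37 °C under 5% CO2. Adherent cells were fixed with cold TCA (10% final, 60 min, 4 °C) and suspension cells with 16% final TCA. Staining used 0.4% SRB in 1% acetic acid, solubilized in 10 mM trizma, read at A515. Percent growth was calculated from time-zero, control and treated absorbances.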

SR = test: Antitumor activity against human SR cells assessed as growth inhibition at 10 uM relative to control
In short: (§2)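 Drug exposure 48 h at 37 °C, 5% CO2. Adherent cells fixed with cold TCA (10% final), suspension cells with TCA (16% final). Stained with 0.4% SRB in 1% acetic acid, dissolved in 10 mM Tris, A515. Growth relative to time-zero and untreated control.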

A549 = test: Antitumor activity against human A549 cells assessed as growth inhibition at 10 uM relative to control; in short: as §1
HOP-62 = test: Antitumor activity against human HOP-62 cells assessed as growth inhibition at 10 uM relative to control; in short: as §1
HOP-92 = test: Antitumor activity against human HOP-92 cells assessed as growth inhibition at 10 uM relative to control; in short: as §1
NCI-H460 = test: Antitumor activity against human NCI-H460 cells assessed as growth inhibition at 10 uM relative to control; in short: as §1
HCC 2998 = test: Antitumor activity against human HCC 2998 cells assessed as growth inhibition at 10 uM relative to control; in short: as §1
SF-295 = test: Antitumor activity against human SF-295 cells assessed as growth inhibition at 10 uM relative to control; in short: as §1
IGROV-1 = test: Antitumor activity against human IGROV-1 cells assessed as growth inhibition at 10 uM relative to control; in short: as §1
OVCAR-4 = test: Antitumor activity against human OVCAR-4 cells assessed as growth inhibition at 10 uM relative to control; in short: as §1
UO-31 = test: Antitumor activity against human UO-31 cells assessed as growth inhibition at 10 uM relative to control; in short: as §2
MDA-MB-231 = test: Antitumor activity against human MDA-MB-231 cells assessed as growth inhibition at 10 uM relative to control; in short: as §1
Hs-578T = test: Antitumor activity against human Hs-578T cells assessed as growth inhibition at 10 uM relative to control; in short: as §1
MDA-MB-468 = test: Antitumor activity against human MDA-MB-468 cells assessed as growth inhibition at 10 uM relative to control; in short: as §1

Compound | inhibition of growth at 10 µM (HL-60) [%] | inhibition of growth at 10 µM (SR) [%] | inhibition of growth at 10 µM (A549) [%] | inhibition of growth at 10 µM (HOP-62) [%] | inhibition of growth at 10 µM (HOP-92) [%] | inhibition of growth at 10 µM (NCI-H460) [%] | inhibition of growth at 10 µM (HCC 2998) [%] | inhibition of growth at 10 µM (SF-295) [%] | inhibition of growth at 10 µM (IGROV-1) [%] | inhibition of growth at 10 µM (OVCAR-4) [%] | inhibition of growth at 10 µM (UO-31) [%] | inhibition of growth at 10 µM (MDA-MB-231) [%] | inhibition of growth at 10 µM (Hs-578T) [%] | inhibition of growth at 10 µM (MDA-MB-468) [%]
CC1=NN(c2nc(-c3ccc(Cl)cc3)c(C#N)c(N3CCOCC3)n2)C(=O)C1 | 18.2 | < 1 | < 1 | 12.6 | 93.7 | < 1 | < 1 | < 1 | 19 | 48.5 | 28.1 | < 1 | 45.4 | < 1
N#Cc1c(-c2ccc(Cl)cc2)[nH]c(=S)[nH]c1=O | < 1 | < 1 | < 1 | < 1 | < 1 | < 1 | < 1 | < 1 | < 1 | < 1 | 10.2 | < 1 | < 1 | < 1
N#Cc1c(-c2ccc(Cl)cc2)nc(N2NC(=O)CC2=N)nc1N1CCOCC1 | < 1 | < 1 | < 1 | < 1 | 12.6 | < 1 | < 1 | < 1 | < 1 | < 1 | 24.6 | < 1 | < 1 | < 1
N#Cc1c(-c2ccc(Cl)cc2)nc(NN)nc1N1CCOCC1 | < 1 | 26.9 | < 1 | 14.4 | 10.6 | < 1 | < 1 | < 1 | 15.9 | < 1 | 34.1 | 14.5 | < 1 | < 1
N#Cc1c(-c2ccc(Cl)cc2)nc(N/N=C2/C(=O)Nc3ccccc32)nc1N1CCOCC1 | < 1 | 25.7 | 12.9 | < 1 | < 1 | 17.6 | < 1 | < 1 | < 1 | < 1 | < 1 | < 1 | < 1 | < 1
CSc1nc(O)c(C#N)c(-c2ccc(Cl)cc2)n1 | < 1 | < 1 | < 1 | < 1 | 24.7 | < 1 | < 1 | < 1 | < 1 | < 1 | < 1 | < 1 | < 1 | < 1
N#Cc1c(-c2ccc(Cl)cc2)nc(NN2C(=O)CCC2=O)nc1N1CCOCC1 | < 1 | < 1 | < 1 | < 1 | < 1 | < 1 | < 1 | < 1 | < 1 | < 1 | 12.5 | < 1 | < 1 | < 1
